The record followed here is the RNAGym collection of RNA variant scans (doi:10.1126/science.aae0568).

Variants at the floor of the assay were thinned out. Some results are limits rather than exact numbers.

To fix the notation:
B1: tRNA (parent)
chain: GUUCCGUUGGCGUAAUGGUAACGCGUCUCCCUCCUAAGGAGAAGACUGCGGGUUCGAGUCCCGUACGGAACG

The variants in this data set derive from B1. Nature of the data set: yeast fitness relative to wild type (ratio to wild type); higher = fitter; tRNA-Arg(CCU), competitive growth, 37 C, YPD. In a few lines:
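Start and end populations of a pooled competition were compared by 100-nucleotide paired-end sequencing of gene amplicons. The Saccharomyces cerevisiae strains carried tRNA-Arg(CCU) gene variants at the native genomic locus, synthesised with a 3% per-site mutation rate at 69 sites, and competed in YPD at 37°C for 24 hours in six parallel replicates. Darwinian fitness relative to wild type was based on the change in genotype frequencies. Genotypes required ≥ 100 starting reads, and estimates < 0.5 were set to 0.5.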
For GUUCCGUUGGCGUAAUGGUAACGCGUCUCCCUCCUAAGGACAAGACUGCGGGUUAGAGUCCCGUACGGAGCG, the yeast fitness was found to be 0.551.

GUUCCGUUGGCGUAAUGGUAACGCGUCUCCCUCCUAAGGAGCAGACUGUGGGUUCGAGUCCCGUACGGAACG: the yeast fitness was 0.939.

For GUUCCGUUGGCGUAAUGGUAACGCGUCUCCCUCCUAAGGAGCAGAAUGCGGGUUCGAGUCCCGUACGGAACG, the yeast fitness stood at 0.783.

Take GUUCCGUUGGCGUAAUGGUAACGCGUCUCCCUCCUAAGGAGCAGAGUGCGGGUUCGAGUCCCGUACGGAACG: the yeast fitness stood at 0.753.

Turning to GUUCCGUUGGCGUAAUGGUAACGCGUCUCCCUCCUAAGGAGCAGACUGAGGGUUCGAGUCCCGUAAGGAACG, the yeast fitness was no more than 0.5.

With GUUCCGUUGGCGUAAUGGUAACGCGUCUCCCUCCUAAGGACAAGAAUGCGGGUUGGAGUCCCGUACGGAACG, the yeast fitness is no more than 0.5.

For GUUCCGUUGGCGUAAUGGUAACGCGUCUCCCUCCUAAGGACAAGACUCCGGGUUCGAGUCCCGUACGGAACG, the yeast fitness worked out at 0.813.

For GUUCCGUUGGCGUAAUGGUAACGCGUCUCCCUCCUAAGGACACGACUGCGGGUUCGAGUCCCGUAAGGAACG, the yeast fitness stood at 0.699.

On to GUUCCGUUGGCGUAAUGGUAACGCGUCUCCCUCCUAAGGAGCAGCCUGCGGGAUCGAGUCCCGUCCGGUACG, for which the yeast fitness was no more than 0.5.

On to GUUCCGUUGGCGUAAUGGUAACGCGUCUCCCUCCUAAGGAGCAGACUGCGGGUUCGAGUCCCGUGGGGAACG, for which the yeast fitness was no more than 0.5.

Turning to GUUCCGUUGGCGUAAUGGUAACGCGUCUCCCUCCUAAGGAGCAGGCUGCGGGUUCGAGUCCCGUACGGAACG, the yeast fitness is 0.95.

With GUUCCGUUGGCGUAAUGGUAACGCGUCUCCCUCCUAAGGACACGUCUGGGGGGUCGAGUCCCGUACGGCACG, the yeast fitness was no more than 0.5.

As for GUUCCGUUGGCGUAAUGGUAACGCGUCUCCCUCCUAAGGACAAGACUACGGGUUAGAGUCCCGUACGGAACG, the yeast fitness came to 0.569.

GUUCCGUUGGCGUAAUGGUAACGCGUCUCCCUCCUAAGGACAAGACUGCGGGUUCGAGUCCUGUACGGCACG: the yeast fitness was found to be 0.619.

With GUUCCGUUGGCGUAAUGGUAACGCGUCUCCCUCCUAAGGACAAGACUGAGGGUUCGAGUCCCGUACAGAACG, the yeast fitness was no more than 0.5.

GUUCCGUUGGCGUAAUGGUAACGCGUCUCCCUCCUAAGGACAAGACUGCGGGUUCGUGUCCCGCACGGAACG: the yeast fitness was no more than 0.5.

Regarding GUUCCGUUGGCGUAAUGGUAACGCGUCUCCCUCCUAAGGAGCAGAGUGCGGGUUCGAGUCCCGUUCGGAACG, the yeast fitness was no more than 0.5.

Take GUUCCGUUGGCGUAAUGGUAACGCGUCUCCCUCCUAAGGACAAGACUGAGGGUUCGAGUCCCGUACGGAACG: the yeast fitness came out at 0.572.

Turning to GUUCCGUUGGCGUAAUGGUAACGCGUCUCCCUCCUAAGGAGCAGACUGCGGGUUCGAGUCCCGUACGGUACG, the yeast fitness came to 0.927.

In the case of GUUCCGUUGGCGUAAUGGUAACGCGUCUCCCUCCUAAGGAGCAGACUGCGGGUUCGAGUCCCGUACGGGACG, the yeast fitness is 0.97.

As to GUUCCGUUGGCGUAAUGGUAACGCGUCUCCCUCCUAAGGAGCAGAGUGCGGGUUCGAGUCCCGUAAGGAACG, the yeast fitness was found to be 0.552.

As to GUUCCGUUGGCGUAAUGGUAACGCGUCUCCCUCCUAAGGAGCAGACUGCGGGUUGGCGUCCUGUACGGAACG, the yeast fitness was no more than 0.5.

Turning to GUUCCGUUGGCGUAAUGGUAACGCGUCUCCCUCCUAAGGAGCAGACUGCGGGUUCGAGUCCCGUACGGAUCG, the yeast fitness turned out to be 1.02.

Turning to GUUCCGUUGGCGUAAUGGUAACGCGUCUCCCUCCUAAGGAGCAGGCUGCGAGUUCGAGUCCCGUACGGAACG, the yeast fitness is no more than 0.5.

As for GUUCCGUUGGCGUAAUGGUAACGCGUCUCCCUCCUAAGGAGCAGACUGCGGGUUCGAGUGCGGUACGCAACG, the yeast fitness was no more than 0.5.

For GUUCCGUUGGCGUAAUGGUAACGCGUCUCCCUCCUAAGGAGCAGACUGCGGGUUAGAGUCCCGUUCGGAACG, the yeast fitness is no more than 0.5.

GUUCCGUUGGCGUAAUGGUAACGCGUCUCCCUCCUAAGGAGCAGCCUACGGGUUCGAGUCCCGUACGGAACG: the yeast fitness turned out to be 0.958.

GUUCCGUUGGCGUAAUGGUAACGCGUCUCCCUCCUAAGGAGCAGACUGCGGGUUCGAGUCCCGUACGGAACG: the yeast fitness was determined as 0.967.

Regarding GUUCCGUUGGCGUAAUGGUAACGCGUCUCCCUCCUAAGGAGCAGACUGCGGGUUCGAGUCCCGUACGGCUCG, the yeast fitness was determined as 0.721.

As to GUUCCGUUGGCGUAAUGGUAACGCGUCUCCCUCCUAAGGACAAGACUGCGGGUUCGAGUUCCGGACGGAACG, the yeast fitness is no more than 0.5.

Consider GUUCCGUUGGCGUAAUGGUAACGCGUCUCCCUCCUAAGGACAAGACUGCGGGUUCGAGUCCCGUAGGGAACG, for which the yeast fitness worked out at 0.594.

In the case of GUUCCGUUGGCGUAAUGGUAACGCGUCUCCCUCCUAAGGACAAGACUGCGGGUUCGAGUCCCGUACGGUGCG, the yeast fitness is 0.537.

On to GUUCCGUUGGCGUAAUGGUAACGCGUCUCCCUCCUAAGGACAAGACUGCGGGUUCGAGUCCCGUACGGUUCG, for which the yeast fitness amounted to 0.629.

Turning to GUUCCGUUGGCGUAAUGGUAACGCGUCUCCCUCCUAAGGACAAGACUGCGGGUUCGGGUCCCGUACGGAACG, the yeast fitness was found to be 0.883.

As to GUUCCGUUGGCGUAAUGGUAACGCGUCUCCCUCCUAAGGACAAGACUGCGGGUUCGUGUCCCGUACGGAACG, the yeast fitness was 0.661.

Take GUUCCGUUGGCGUAAUGGUAACGCGUCUCCCUCCUAAGGAGCAGACUGCGGGUUUGAGUCCCGUACGGAACG: the yeast fitness amounted to 0.744.

As to GUUCCGUUGGCGUAAUGGUAACGCGUCUCCCUCCUAAGGAGCAGACUGCGGGUUGGAGUCCCGUACGGAACG, the yeast fitness is 0.612.
